Bioassay records (PubChem BioAssay)
The list is not random: actives were taken first. Their share in the collection is about 1.5%.
core dimer inh: blocks dimerization of HCV core protein | TR-FRET GST/Flag-core106 dimerization, 1536-well | inhibition, % at 5 µM | hit rate 0.33% among 300,000;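 active means inhibition above the mean of all tested compounds plus 3 SD, set per screening campaign, cut at about 45% in these data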
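test system = GST/Flag-tagged HCV core106 proteins | probe or stimulus = Eu donor and XL665 acceptor anti-tag antibodies | times = compound-protein-antibody incubation 4 h at 22.5 °C | signal = TR-FRET, excitation 340 nm, emission 617 and 671 nm | measure = percent inhibition of core106 dimerization signal | controls = wells lacking GST-core106 and wells with excess unlabelled core106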
MEX-5 binding: C. elegans MEX-5 TCR-2 RNA binding activity; Q9XUB2; MEX-5/FITC-TCR2 RNA binding, fluorescence polarization; hits give low values; activity score (negative = inhibition of binding), % at 10 µM; hit rate 0.38% among 300,000; AID 1832;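 active means inhibition past about -25% in most replicates, and total fluorescence under double the plate's negative control median, limit read from the data; inconclusive means replicates evenly split on the limit, or fluorescence at least double controls; inactive means too little inhibition in most replicates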;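 further: 0% = DMSO and -100% = 5 µM competing unlabeled TCR2 RNA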
Target sequence (Q9XUB2 whole entry, looked up): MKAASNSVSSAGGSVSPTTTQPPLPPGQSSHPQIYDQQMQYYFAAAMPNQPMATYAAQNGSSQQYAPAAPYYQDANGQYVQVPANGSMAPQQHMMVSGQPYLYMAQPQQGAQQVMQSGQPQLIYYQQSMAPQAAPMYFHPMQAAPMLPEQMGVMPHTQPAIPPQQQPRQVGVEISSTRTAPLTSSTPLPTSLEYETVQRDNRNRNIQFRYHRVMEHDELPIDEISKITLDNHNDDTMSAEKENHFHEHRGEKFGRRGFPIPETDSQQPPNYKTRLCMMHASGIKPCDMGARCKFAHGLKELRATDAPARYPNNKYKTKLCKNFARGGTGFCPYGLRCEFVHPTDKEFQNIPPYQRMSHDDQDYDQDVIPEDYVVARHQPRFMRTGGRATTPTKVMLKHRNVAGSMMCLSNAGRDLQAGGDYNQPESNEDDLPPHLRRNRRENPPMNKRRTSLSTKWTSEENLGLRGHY
NRP1-CendR mod: modulators of CendR peptide binding to human neuropilin-1; O14786; FAM-RPARPAR peptide binding to NRP-1, fluorescence polarization; inhibition, % at 25 µM; hit rate 0.85% among 360,000; AID 602438;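 active means inhibition or corrected inhibition above about 18%, plus a signal ratio from 0.5 to 1.5, limit read from the data, passing the limit was not always enough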
DNA FID counter: counter-screen for HCV NS3 helicase inhibitors: DNA intercalator displacement. inhibition, % at 7.9 µM. hit rate 0.17% among 290,000. DNA fluorescent intercalator displacement, fluorescence. AID 1845; in the data active means inhibition above about 37%;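 further: 0% = vehicle and 100% = reference compound; higher means more ethidium bromide displaced from hairpin DNA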
* hit, by the source's call; ? = inconclusive; . = no result given.

SMILES	core dimer inh	MEX-5 binding	NRP1-CendR mod	DNA FID counter
CC(C)c1ccc(-c2nn(-c3ccccc3)cc2C2C(C#N)=C(N)OC3=C2C(=O)CC(C)(C)C3)cc1 (stereo unspecified)	48*	7	-10	-29
Cc1cc(=O)[nH]c(N2CCCCC2)n1	.	.	4	.
Cc1nc2ccccc2c2oc(C(=O)Nc3ccc4c(c3)OCCO4)cc12	8	-28*	-10	-7
CN(C)CCNc1ncnc2c1ncn2[C@H]1CN(Cc2ccncc2)C[C@@H](CO)O1	.	.	-2	.
NNC(=O)c1[nH]c2ccc([N+](=O)[O-])cc2c1-c1ccccc1	11	0	24*	-7
CC(C)[C@@H]1Cc2[nH]n(C)c(=O)c2[C@H](c2ccc(Cl)cc2)O1	.	.	-20	.
O=C(O)c1ccc(N=c2oc3cc(O)ccc3cc2C(=O)NCc2ccccc2)cc1	3	-13	-111	-2
CC1=C(C(N)=O)C(c2ccc(Br)cc2)n2nc(CCCO)nc2N1 (stereo unspecified)	5	-1	-11	-5
O=C(/C=C/c1ccc(Br)cc1)NC1CCCCCC1	102*	-3	-2	-6
O=C(CSc1ccc(Cl)cc1)c1ccco1	49*	-3	-15	-15
CC(O)(c1ccccc1)c1nc(-c2cccc(C#N)c2)cs1 (stereo unspecified)	.	.	-12	.
Cc1sc(NC(=O)Cn2[nH]c(=O)c3ccccc3c2=O)nc1-c1ccccc1	49*	1	-32	-18
CC(=O)c1ccc(S(=O)(=O)Nc2ccc(-c3ccc4nnc(C)n4n3)cc2)cc1	58*	-3	4	-12
O=[N+]([O-])c1ccc(Cc2ccc([N+](=O)[O-])cc2)cc1	.	.	-3	.
CCOC(=O)c1cc(-c2ccccc2)sc1NC(=S)Nc1cccc(C)n1	-4	2	43*	-11
O=C(c1ccccc1)c1ccccc1C(=O)N1CCN(Cc2ccccc2F)CC1	.	.	0	.
Cc1cc(N2C(=O)C=CC2=O)c([N+](=O)[O-])cc1C	48*	0	12	-5
COc1ccc(CN2C(=O)C(CC(=O)NCCc3ccccn3)CC(C(=O)N(C(C)C)C(C)C)=C2C)cc1 (stereo unspecified)	.	.	5	.
CC(=O)c1cccc(-c2ccnc3c2CC(C(=O)Nc2ccc(F)c(Cl)c2)O3)c1 (stereo unspecified)	.	.	-8	.
CN(CC(=O)Nc1sccc1C#N)C1CCCCC1	51*	-5	-28	-3
Cc1ccc(C)c(/C=C2\N=C(c3ccccc3F)OC2=O)c1	14	0	-10	-24
CCC(=O)N1N=C(c2cccs2)CC1c1ccco1 (stereo unspecified)	2	0	40*	-6
COc1ccc(S(=O)(=O)N2CCCCC2)cc1NC(=O)c1ccccc1	0	-1	2	.
Cc1nc2ccccc2c(=O)n1/N=C/c1ccccc1O	-1	.	-2	1
COC(=O)C1=C(C)N(c2cccc(C)c2)C(=O)/C1=C\c1cccs1	6	0	28*	-2
SMILES	core dimer inh	MEX-5 binding	NRP1-CendR mod	DNA FID counter
O=C1C=CC(=O)c2c(O)c(CO)c(CO)c(O)c21	.	.	59*	.
Cc1ccc(S(=O)(=O)/N=C2/NC(=O)/C(=C\c3cc(Br)cc(Br)c3O)S2)cc1	.	.	140	44*
Fc1cccc(F)c1/C=N/N1CCOCC1	-2	0	17	4
C#CCn1c(=NC(=O)c2ccc(S(=O)(=O)N3CCCc4ccccc43)cc2)sc2cc(S(N)(=O)=O)ccc21	52*	0	-27	-1
O=C(C[C@@H]1C/C=C\CC[C@H](Cc2ccc(F)cc2)C(=O)OC[C@@H]2CCCN2C1=O)NCCO	.	.	20*	.
O=C1C(Cl)=C(NS(=O)(=O)c2ccc([N+](=O)[O-])cc2)C(=O)c2ccccc21	-8	0	26*	-9
Cc1ccc(C(=O)NCC(=O)Nc2ccccc2C)o1	.	.	23*	.
C[C@H](CO)N1C[C@H](C)[C@@H](CN(C)Cc2cccc(C(F)(F)F)c2)OCc2cnnn2CCCC1=O	.	.	-3	.
Cc1ccc2c(C)c(C(=O)NCC3CCOCC3)oc2c1C	.	.	-7	.
Cc1cnc(C(=O)OCC(=O)N2CCC(C)CC2)cn1	.	.	23*	.
O=C(C=Cc1ccccc1)CC(c1ccccc1)N1CCOCC1 (stereo unspecified)	.	.	1	.
O=C(O)c1cc(-c2ccc3c(c2)OCO3)nc2ccccc12	5	-1	-6	2
O=C1CCCN1CCCNC(=S)Nc1ccc(Cl)cc1Cl	3	1	40*	-10
CCCc1c(C)nc(N2CCN(c3ccccc3OC)CC2)[nH]c1=O	-8	4	32*	-9
O=C1C2CC=C(Cl)CC2C(=O)N1CC1Cc2ccccc2CO1 (stereo unspecified)	7	-26*	-12	-8
Oc1c(Br)cc(Br)c(/C=N/n2c(-c3ccccc3)n[nH]c2=S)c1Br	16	-37*	-80	-12
Oc1ccc(C=Nc2cccc3ncccc23)c(O)c1	-7	1	-5	10
O=C(NCCN1CCOCC1)C12CC3CC(C1)CC(c1ccccc1)(C3)C2	-2	0	44*	4
COc1ccc(CN2C(=O)CCC2(C)c2nnnn2-c2c(C)cccc2C)cc1 (stereo unspecified)	.	.	23*	.
CCc1nc2c(OCC(=O)C(C)(C)C)cccn2c1N(C)C(=O)C(C)C	.	.	-1	.
CCOC(=O)C1(Cc2ccccc2Cl)CCN(C(=O)CN2CCOC2=O)CC1	1	-1	23*	-19
CC(=O)NC(c1ccc(F)c(F)c1)c1nc(-c2cccc(C(C)C)c2)cs1 (stereo unspecified)	.	.	1	.
CC(/C=N/NC(=O)CSc1nnc(SCc2ccccc2)s1)=C\c1ccco1	48*	1	-13	-15
Cc1ccc2[nH]c(=O)c(CN(CCO)Cc3nnnn3CCc3ccccc3)cc2c1	4	-32*	-8	4
CC1(C(=O)NS(=O)(=O)c2cccc(C#N)c2)CCN1C(=O)c1ccccc1 (stereo unspecified)	.	.	-2	.
SMILES	core dimer inh	MEX-5 binding	NRP1-CendR mod	DNA FID counter
COc1ccc(S(=O)(=O)Nc2ccccc2C(=O)NC2CC2)cc1NC(C)=O	.	.	28*	.
CC1=C(C(=O)N(C(C)C)C(C)C)CC(CC(=O)NCCCCc2ccccc2)C(=O)N1Cc1ccc(C(C)(C)C)cc1 (stereo unspecified)	.	.	1	.
O=C(COc1ncnc2scc(-c3ccc(F)cc3)c12)NCc1ccco1	17	.	-12	-11
COc1cc(C(O)c2nc(-c3ccc4ccccc4c3)cs2)ccc1F (stereo unspecified)	.	.	4	.
O=C(Nc1ccccc1N1CCOCC1)c1cccnc1Cl	0	-2	-5	47*
CC(C)C1=C2CCCCC2NC(=O)N1 (stereo unspecified)	0	1	28*	-2
CCN1C(=O)[C@H]2[C@@H](c3ccc(OC)cc3)N[C@]3(CCCN(Cc4ccc(Br)cc4)C3=O)[C@H]2C1=O	.	.	0	.
